# ChEMBL document CHEMBL3228030, “Bicyclic pyrazolines, potential central nervous system depressants and antiinflammatory agents” (J Med Chem, 1979)
# Active and inactive are the calls of the source. The calls are words filed in the database; no cut-off is given here.
# Legend:
# Rattus norvegicus [1] = assay: Central nervous system activity in ip dosed rat assessed as induction of depressant; assay type: functional
# Outline: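 Young adult female rats received 5% solutions or dispersions (two drops Tween 80) in water at 200, 100 and 50 mg/kg. Compounds active at 50 mg/kg were also given at 25 and 12.5 mg/kg. The ED value was the lowest dose that decreased motor activity in 2/2 rats.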
# Rattus norvegicus [2] = assay: Antiinflammatory activity in Sprague-Dawley rat assessed as inhibition of carrageenan-induced paw edema at 150 mg/kg, po after 3 hrs; assay type: functional
# Outline: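 Given by mouth in 1 mL water or 1% aqueous sodium carboxymethylcellulose to adult Charles River Sprague-Dawley rats (seven per group), 2 h before a footpad injection of 0.05 mL 1% carrageenan in pyrogen-free saline. After 3 h, rats were killed and paws removed and weighed, with the contralateral paw as control. Read-out was percent inhibition of edema.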
# [3] = Toxicity in po dosed Sprague-Dawley rat; assay type: organism-based; settings: in vivo
# Rattus norvegicus [4] = assay: Toxicity in Sprague-Dawley rat assessed as induction of ulcer at 150 to 600 mg/kg, po after 6 hrs; assay type: organism-based; parameters: dose 150-600 mg/kg, route oral; settings: in vivo
# Outline: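 Male Sprague-Dawley rats were kept without food pellets, with free access to water containing 5% dextrose, for 48 h. The compound, dissolved or suspended in water, was then given by gavage at 150, 300 and 600 mg/kg, eight rats per dose.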
# Rattus norvegicus [5] = assay: Toxicity in rat at 100 mg/kg, ip; assay type: organism-based; parameters: dose 100 mg/kg, route intraperitoneal; settings: in vivo
# Rattus norvegicus [6] = assay: Central nervous system activity in rat assessed as induction of depressant at 100 mg/kg, po; assay type: functional, organism-based; parameters: dose 100 mg/kg
structure (smiles),measurement,setting,value
CNC(=O)N1C/C(=C\c2ccccc2)C2=NN(C)C(c3ccccc3)C2C1.Cl (configuration not stated),ED,Rattus norvegicus [1],>200 mg/kg
CN1N=C2/C(=C\c3ccccc3)CCCC2C1c1ccccc1 (configuration not stated),ED,Rattus norvegicus [1],>200 mg/kg
CN1N=C2/C(=C/c3ccccc3)CN(Cc3ccccc3)CC2C1c1ccccc1.Cl (configuration not stated),ED,Rattus norvegicus [1],100 mg/kg
same,inhibition in vivo at 150 mg/kg,Rattus norvegicus [2],0%
CCC(=O)N1C/C(=C\c2ccccc2)C2=NN(C)C(c3ccccc3)C2C1 (configuration not stated),ED,Rattus norvegicus [1],200 mg/kg
CN(C)CCN1N=C2/C(=C\c3ccccc3)CCCC2C1c1ccccc1.O=C(O)/C=C\C(=O)O (configuration not stated),ED,Rattus norvegicus [1],100 mg/kg
CN1C/C(=C\c2ccccc2)C2=NN(CCO)C(c3ccccc3)C2C1.Cl (configuration not stated),ED,Rattus norvegicus [1],200 mg/kg
same,inhibition in vivo at 150 mg/kg,Rattus norvegicus [2],41%
CCCN1N=C2/C(=C/c3ccccc3)CN(C)CC2C1c1ccccc1.O=P(O)(O)O (configuration not stated),ED,Rattus norvegicus [1],100 mg/kg
same,inhibition in vivo at 150 mg/kg,Rattus norvegicus [2],47%
same,LD50,[3],5400 mg/kg
same,Activity,Rattus norvegicus [4],Non-toxic
CCN(CC)CCCN1N=C2/C(=C\c3ccccc3)CCCC2C1c1ccccc1.O=C(O)/C=C\C(=O)O (configuration not stated),ED,Rattus norvegicus [1],100 mg/kg
CN(C)CCCN1N=C2/C(=C/c3ccccc3)CN(C)CC2C1c1ccccc1.Cl (configuration not stated),ED,Rattus norvegicus [1],100 mg/kg
COc1ccc(/C=C2\CN(C)CC3C2=NN(C)C3c2ccc(OC)cc2)cc1.Cl (configuration not stated),ED,Rattus norvegicus [1],>200 mg/kg
same,inhibition in vivo at 150 mg/kg,Rattus norvegicus [2],29%
CC(=O)N1C/C(=C\c2ccccc2)C2=NN(C)C(c3ccccc3)C2C1 (configuration not stated),ED,Rattus norvegicus [1],100 mg/kg
CN(C)CCN1N=C2/C(=C/c3ccccc3)CN(C)CC2C1c1ccccc1.Cl (configuration not stated),ED,Rattus norvegicus [1],25 mg/kg
same,Activity,Rattus norvegicus [5],Toxic
CN1N=C2/C(=C/c3ccccc3)CNCC2C1c1ccccc1.Cl (configuration not stated),ED,Rattus norvegicus [1],12.5 mg/kg
same,Activity,Rattus norvegicus [6],Active
CCCCN1N=C2/C(=C/c3ccccc3)CN(C)CC2C1c1ccccc1.Cl (configuration not stated),ED,Rattus norvegicus [1],>200 mg/kg
same,inhibition in vivo at 150 mg/kg,Rattus norvegicus [2],26%
C(=C1\CCCC2C1=NN(CCCN1CCOCC1)C2c1ccccc1)/c1ccccc1.Cl (configuration not stated),ED,Rattus norvegicus [1],100 mg/kg
same,inhibition in vivo at 150 mg/kg,Rattus norvegicus [2],30%
CC(=O)N1N=C2/C(=C/c3ccccc3)CN(C)CC2C1c1ccccc1.Cl (configuration not stated),ED,Rattus norvegicus [1],200 mg/kg
CCCC(C)(COC(N)=O)COC(N)=O [MEPROBAMATE],ED,Rattus norvegicus [1],50 mg/kg
CN1N=C2/C(=C/c3ccccc3)CN(CCc3ccccc3)CC2C1c1ccccc1.Cl (configuration not stated),ED,Rattus norvegicus [1],100 mg/kg
same,inhibition in vivo at 150 mg/kg,Rattus norvegicus [2],32%
CCCCN1C/C(=C\c2ccccc2)C2=NN(C)C(c3ccccc3)C2C1.Cl (configuration not stated),ED,Rattus norvegicus [1],100 mg/kg
CN1C/C(=C\c2cccc(Cl)c2)C2=NN(C)C(c3cccc(Cl)c3)C2C1.Cl (configuration not stated),ED,Rattus norvegicus [1],>200 mg/kg
CN1N=C2/C(=C/c3ccccc3)CN(C(=N)N)CC2C1c1ccccc1.Cl (configuration not stated),ED,Rattus norvegicus [1],200 mg/kg
CN1C/C(=C\c2ccccc2Cl)C2=NN(C)C(c3ccccc3Cl)C2C1.Cl (configuration not stated),ED,Rattus norvegicus [1],>200 mg/kg
CCCCC1C(=O)N(c2ccccc2)N(c2ccccc2)C1=O [PHENYLBUTAZONE],inhibition in vivo at 150 mg/kg,Rattus norvegicus [2],51%
same,LD50,[3],1200 mg/kg
same,Activity,Rattus norvegicus [4],Non-toxic
CC(=O)CCN1C/C(=C\c2ccccc2)C2=NN(C)C(c3ccccc3)C2C1.Cl (configuration not stated),ED,Rattus norvegicus [1],>200 mg/kg
CN1C/C(=C\c2ccccc2)C2=NN(C)[C@@H](c3ccccc3)[C@@H]2C1.Cl,ED,Rattus norvegicus [1],50 mg/kg
same,inhibition in vivo at 150 mg/kg,Rattus norvegicus [2],22%
CCN1C/C(=C\c2ccccc2)C2=NN(C)C(c3ccccc3)C2C1.Cl (configuration not stated),ED,Rattus norvegicus [1],200 mg/kg
CN1C/C(=C\c2ccccc2)C2=NN(CCCc3ccccc3)C(c3ccccc3)C2C1.Cl (configuration not stated),ED,Rattus norvegicus [1],>200 mg/kg
CN1C/C(=C\c2ccccc2)C2=NN(CC(F)(F)F)C(c3ccccc3)C2C1.Cl (configuration not stated),ED,Rattus norvegicus [1],100 mg/kg
same,inhibition in vivo at 150 mg/kg,Rattus norvegicus [2],27%
CN1CCN(CCCN2N=C3/C(=C\c4ccccc4)CCCC3C2c2ccccc2)CC1.O=C(O)/C=C\C(=O)O (configuration not stated),ED,Rattus norvegicus [1],200 mg/kg
CN(C)CCCN1N=C2/C(=C\c3ccccc3)CCCC2C1c1ccccc1.O=C(O)C(=O)O (configuration not stated),ED,Rattus norvegicus [1],50 mg/kg
CN1C/C(=C\c2ccc(Cl)cc2)C2=NN(C)C(c3ccc(Cl)cc3)C2C1.Cl (configuration not stated),ED,Rattus norvegicus [1],>200 mg/kg
same,inhibition in vivo at 150 mg/kg,Rattus norvegicus [2],17%
C(=C1\CCCC2C1=NN(CCCN1CCCCC1)C2c1ccccc1)/c1ccccc1.O=C(O)/C=C\C(=O)O (configuration not stated),ED,Rattus norvegicus [1],200 mg/kg
CN1C/C(=C\c2ccccc2)C2=NNC(c3ccccc3)C2C1.Cl (configuration not stated),ED,Rattus norvegicus [1],50 mg/kg
CCN1N=C2/C(=C/c3ccccc3)CN(C)CC2C1c1ccccc1.Cl (configuration not stated),ED,Rattus norvegicus [1],>200 mg/kg
CN(C)CCCN1N=C2/C(=C/c3ccccc3)CN(CCc3ccccc3)CC2C1c1ccccc1.O=C(O)/C=C\C(=O)O (configuration not stated),ED,Rattus norvegicus [1],>200 mg/kg
CN1N=C2/C(=C/c3ccccc3)CN(C(N)=O)CC2C1c1ccccc1 (configuration not stated),ED,Rattus norvegicus [1],>200 mg/kg
